Values after ≈ are worked out from the molar mass of the structure shown.
How the values were obtained:
Oculimacula yallundae = experiment: Antifungal activity against Oculimacula yallundae assessed as inhibition of radial growth on potato dextrose; format: functional, organism-based
How it was run: (§1)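 Radial growth inhibition on potato dextrose or Czapek agar across 100-0.1 mg L-1. ED50 calculated for each compound.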

Bipolaris maydis = experiment: Antifungal activity against Cochliobolus heterostrophus assessed as inhibition of radial growth on potato dextrose; format: functional, organism-based; how it was run: as §1
Uromyces appendiculatus = experiment: Fungicidal activity against Uromyces appendiculatus inoculated in Phaseolus vulgaris placed in growth room after 24 hr incubation assessed as direct protection after 6 to 10 days; format: functional
How it was run: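 Bean plants grown at 22 ± 1 °C, 80 ± 10% RH. Compound in acetone/water (1:4 v/v) with Tween 20 (0.4 mg mL-1) was sprayed on leaves until moist at 100 to 0.001 mg L-1. One day later leaves were inoculated with U. appendiculatus uredospores (1 × 10^5 spores mL-1), held 24 h at 22 ± 2 °C and 100% RH, then moved to the growth room. Scored at 6, 8 and 10 days as MIC.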

Ustilago maydis = experiment: Antifungal activity against Ustilago maydis assessed as inhibition of radial growth on potato dextrose; format: functional, organism-based; details: Mycosarcoma maydis
Botrytis cinerea = experiment: Antifungal activity against Botryotinia fuckelianaassessed as inhibition of radial growth on potato dextrose; format: functional, organism-based; how it was run: as §1
Pyrenophora teres = experiment: Antifungal activity against Pyrenophora teres assessed as inhibition of radial growth on potato dextrose; format: functional, organism-based
Podosphaera fuliginea [1] = experiment: Fungicidal activity against Podosphaera fuliginea inoculated in […] placed in growth room after 24 hr incubation assessed as direct protection after 6 to 10 days; format: functional
Cercospora beticola = experiment: Antifungal activity against Cercospora beticola assessed as inhibition of radial growth on potato dextrose; format: functional, organism-based; how it was run: as §1
Fusarium graminearum = experiment: Antifungal activity against Fusarium graminearum assessed as inhibition of radial growth on potato dextrose; format: functional, organism-based; how it was run: as §1
Podosphaera fuliginea [2] = experiment: Fungicidal activity against Podosphaera fuliginea inoculated in […] placed in growth room after 24 hr incubation assessed as disease cure after 24 hr of inoculation; format: functional

| Structure (SMILES) | EC50 (Oculimacula yallundae) | EC50 (Bipolaris maydis) | MIC (Uromyces appendiculatus) | EC50 (Ustilago maydis) | EC50 (Botrytis cinerea) | EC50 (Pyrenophora teres) | MIC (Podosphaera fuliginea [1]) | EC50 (Cercospora beticola) | EC50 (Fusarium graminearum) | MIC (Podosphaera fuliginea [2]) |
| --- | --- | --- | --- | --- | --- | --- | --- | --- | --- | --- |
| Clc1ccc(C(COCc2ccc3ccccc3c2)Cn2cncn2)c(Cl)c1 (racemic) | 1 µg/mL (≈ 2.43 µM) | 0.15 µg/mL (≈ 0.364 µM) | 120 µg/mL (≈ 291 µM) | 0.18 µg/mL (≈ 0.437 µM) | 2.8 µg/mL (≈ 6.79 µM) | 0.25 µg/mL (≈ 0.606 µM) | 50 µg/mL (≈ 121 µM) | 0.23 µg/mL (≈ 0.558 µM) | 130 µg/mL (≈ 315 µM) | – |
| Clc1ccc(C(COCc2ccc(-c3ccccc3)cc2)Cn2cncn2)c(Cl)c1 (racemic) | 0.5 µg/mL (≈ 1.14 µM) | 0.18 µg/mL (≈ 0.411 µM) | 28 µg/mL (≈ 63.9 µM) | 0.03 µg/mL (≈ 0.0684 µM) | 2.8 µg/mL (≈ 6.39 µM) | 0.55 µg/mL (≈ 1.25 µM) | 10 µg/mL (≈ 22.8 µM) | 0.18 µg/mL (≈ 0.411 µM) | > 200 µg/mL | 6 µg/mL (≈ 13.7 µM) |
| Clc1ccc(C(COCc2cccc(Oc3ccccc3)c2)Cn2cncn2)c(Cl)c1 (racemic) | 5 µg/mL (≈ 11 µM) | 150 µg/mL (≈ 330 µM) | 50 µg/mL (≈ 110 µM) | 0.16 µg/mL (≈ 0.352 µM) | 8 µg/mL (≈ 17.6 µM) | 0.85 µg/mL (≈ 1.87 µM) | 12 µg/mL (≈ 26.4 µM) | 0.14 µg/mL (≈ 0.308 µM) | > 200 µg/mL | – |
| Clc1ccc(C(COCc2ccc(OCc3ccccc3)cc2)Cn2cncn2)c(Cl)c1 (racemic) | 0.5 µg/mL (≈ 1.07 µM) | 0.15 µg/mL (≈ 0.32 µM) | 35 µg/mL (≈ 74.7 µM) | 0.14 µg/mL (≈ 0.299 µM) | 3.5 µg/mL (≈ 7.47 µM) | 0.22 µg/mL (≈ 0.47 µM) | 10 µg/mL (≈ 21.4 µM) | 0.2 µg/mL (≈ 0.427 µM) | > 200 µg/mL | – |
| Clc1ccc(C(COCc2ccc(OCc3cccc(OCc4ccccc4)c3)cc2)Cn2cncn2)c(Cl)c1 (racemic) | 1.8 µg/mL (≈ 3.13 µM) | – | 140 µg/mL (≈ 244 µM) | 0.2 µg/mL (≈ 0.348 µM) | 25 µg/mL (≈ 43.5 µM) | 1.3 µg/mL (≈ 2.26 µM) | – | 0.9 µg/mL (≈ 1.57 µM) | > 200 µg/mL | – |
| Clc1ccc(C(COCc2ccc(OCc3ccc(OCc4ccccc4)cc3)cc2)Cn2cncn2)c(Cl)c1 (racemic) | 0.16 µg/mL (≈ 0.278 µM) | – | > 100 µg/mL | 0.2 µg/mL (≈ 0.348 µM) | 100 µg/mL (≈ 174 µM) | 0.2 µg/mL (≈ 0.348 µM) | – | 0.18 µg/mL (≈ 0.313 µM) | > 200 µg/mL | – |
| Clc1ccc(C(COCc2cccs2)Cn2cncn2)c(Cl)c1 (racemic) | 1.2 µg/mL (≈ 3.26 µM) | 0.2 µg/mL (≈ 0.543 µM) | 200 µg/mL (≈ 543 µM) | 0.1 µg/mL (≈ 0.272 µM) | 2 µg/mL (≈ 5.43 µM) | 0.7 µg/mL (≈ 1.9 µM) | 100 µg/mL (≈ 272 µM) | 0.2 µg/mL (≈ 0.543 µM) | 1.5 µg/mL (≈ 4.07 µM) | – |
| C=C(C)COCC(Cn1cncn1)c1ccc(Cl)cc1Cl (racemic) | 0.5 µg/mL (≈ 1.53 µM) | 0.1 µg/mL (≈ 0.307 µM) | 150 µg/mL (≈ 460 µM) | 0.25 µg/mL (≈ 0.766 µM) | 1.2 µg/mL (≈ 3.68 µM) | 0.75 µg/mL (≈ 2.3 µM) | 50 µg/mL (≈ 153 µM) | 0.15 µg/mL (≈ 0.46 µM) | 13 µg/mL (≈ 39.8 µM) | – |
| CC(C)=CCOCC(Cn1cncn1)c1ccc(Cl)cc1Cl (racemic) | 1 µg/mL (≈ 2.94 µM) | 0.13 µg/mL (≈ 0.382 µM) | 160 µg/mL (≈ 470 µM) | 0.22 µg/mL (≈ 0.647 µM) | 0.9 µg/mL (≈ 2.65 µM) | 0.5 µg/mL (≈ 1.47 µM) | 100 µg/mL (≈ 294 µM) | 0.18 µg/mL (≈ 0.529 µM) | 40 µg/mL (≈ 118 µM) | – |
| C=C(Cl)COCC(Cn1cncn1)c1ccc(Cl)cc1Cl (racemic) | 0.5 µg/mL (≈ 1.44 µM) | – | > 100 µg/mL | 0.5 µg/mL (≈ 1.44 µM) | 0.8 µg/mL (≈ 2.31 µM) | 2 µg/mL (≈ 5.77 µM) | – | 0.23 µg/mL (≈ 0.664 µM) | 12 µg/mL (≈ 34.6 µM) | – |
| Clc1ccc(C(COC/C=C/c2ccccc2)Cn2cncn2)c(Cl)c1 (racemic) | 1.3 µg/mL (≈ 3.35 µM) | 0.18 µg/mL (≈ 0.464 µM) | 140 µg/mL (≈ 361 µM) | 0.1 µg/mL (≈ 0.258 µM) | 3 µg/mL (≈ 7.73 µM) | 0.47 µg/mL (≈ 1.21 µM) | 10 µg/mL (≈ 25.8 µM) | 0.2 µg/mL (≈ 0.515 µM) | 40 µg/mL (≈ 103 µM) | – |
| Clc1ccc(C(COCCCc2ccccc2)Cn2cncn2)c(Cl)c1 (racemic) | 2.3 µg/mL (≈ 5.89 µM) | 0.19 µg/mL (≈ 0.487 µM) | 200 µg/mL (≈ 512 µM) | 0.15 µg/mL (≈ 0.384 µM) | 2.3 µg/mL (≈ 5.89 µM) | 1.3 µg/mL (≈ 3.33 µM) | 100 µg/mL (≈ 256 µM) | 0.18 µg/mL (≈ 0.461 µM) | 18 µg/mL (≈ 46.1 µM) | – |
| N#CCCOCC(Cn1cncn1)c1ccc(Cl)cc1Cl (racemic) | 20 µg/mL (≈ 61.5 µM) | 8.5 µg/mL (≈ 26.1 µM) | 250 µg/mL (≈ 769 µM) | 4 µg/mL (≈ 12.3 µM) | 18 µg/mL (≈ 55.4 µM) | 32 µg/mL (≈ 98.4 µM) | 60 µg/mL (≈ 185 µM) | 4 µg/mL (≈ 12.3 µM) | 32 µg/mL (≈ 98.4 µM) | – |
